# NR1D1 modulator = modulators of human Rev-erb alpha DNA binding; Rev-erbα–FITC-DNA binding, fluorescence polarization, 90 min; activity, % at 10 µM; hit rate 0.79% among 370,000;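 active = activity above about 14%, limit read from the data; passing the limit was not always enough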;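 also: 0% = DMSO wells with 35 nM protein and 100% = DMSO wells with 750 nM protein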
# PG9 binder = small molecules binding HIV-1 gp120 antibody PG9; TR-FRET gp120-PG9 antibody binding; inhibition, % at 6.7 µM; hit rate 0.43% among 360,000; AID 624416; in the data active = inhibition above about 8.5%
# NR2E3 ag-1 = NR2E3 (human) agonism; Q9Y5X4; GST-NR2E3/biotin-RetCOR TR-FRET, 1536-well; inhibition of corepressor binding, % at 4.78 µM; hit rate 0.12% among 320,000;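 active = percent inhibition above the cutoff of mean plus 3 SD of all tested compounds, set per screening campaign, cut at about 20% in these data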;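 also: 0% = DMSO wells and 100% = biotin wells as full block of FRET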
# Target sequence (Q9Y5X4 whole entry, looked up): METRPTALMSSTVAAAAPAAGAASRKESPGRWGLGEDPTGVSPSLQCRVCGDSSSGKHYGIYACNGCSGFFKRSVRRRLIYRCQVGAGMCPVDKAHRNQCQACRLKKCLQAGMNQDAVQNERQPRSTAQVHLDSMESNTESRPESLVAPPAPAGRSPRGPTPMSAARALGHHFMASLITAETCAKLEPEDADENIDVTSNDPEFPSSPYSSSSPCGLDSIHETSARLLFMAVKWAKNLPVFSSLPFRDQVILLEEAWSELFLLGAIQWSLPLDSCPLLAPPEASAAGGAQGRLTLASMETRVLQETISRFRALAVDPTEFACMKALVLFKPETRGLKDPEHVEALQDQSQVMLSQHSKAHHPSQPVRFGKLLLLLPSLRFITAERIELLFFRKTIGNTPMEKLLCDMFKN
#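 system = GST-tagged NR2E3 plus biotinylated RetCOR corepressor | input = 1.35 nM GST-NR2E3 | also added = 7 nM biotin-RetCOR | schedule = 5 h incubation at 4 °C | measured by = TR-FRET with europium anti-GST and streptavidin-D2, 340 nm excitation | read-out = percent loss of FRET ratio relative to control wells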
# NR2E3 ag-2 = activates human NR2E3 receptor; Q9Y5X4; CHO-S Gal4-NCOR/VP16-NR2E3 two-hybrid, luciferase; inhibition of corepressor binding, % at 3.98 µM; hit rate 0.35% among 360,000; AID 602229;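 active = inhibition above the mean of all tested compounds plus 3 SD, cut at about 70% in these data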;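 also: 0% = DMSO with NR2E3 transfected cells and 100% = cells lacking NR2E3 construct; higher means lower luciferase signal from less NR2E3 corepressor binding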
# NR2E3 ag confirm = NR2E3 agonism confirmed in two-hybrid assay; hit rate 51% among 2,300; AID 624378; CHO-S mammalian two-hybrid NR2E3-NCOR, luciferase luminescence; shares compounds with NR2E3 ag-2; inhibition, % at 3.98 µM;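 active = average inhibition above a cutoff equal to the mean inhibition of all tested compounds plus one SD, cut at about 70% in these data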;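 also: 0% = DMSO in NR2E3 cells and 100% = DMSO in cells lacking NR2E3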
# VP16 counter = reduces GAL4-VP16 reporter signal in NR2E3 counterscreen; shares compounds with NR2E3 ag-2; CHO-S GAL4-VP16 luciferase reporter, luminescence; inhibition, % at 3.98 µM; hit rate 29% among 2,300; AID 624379;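 active = mean inhibition above a cutoff equal to the average over all tested compounds plus one standard deviation, cut at about 70% in these data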;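 also: luciferase from a UAS reporter driven by GAL4-VP16 transactivation; 0% = DMSO with VP16-transfected cells and 100% = DMSO with cells lacking VP16; higher means less reporter light so more repression of VP16 activity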
# Active calls of the source: *; x = no result given. In the library only some 1.4% were active in any assay of this set; here they are far more common.
SMILES,NR1D1 modulator,PG9 binder,NR2E3 ag-1,NR2E3 ag-2,NR2E3 ag confirm,VP16 counter
Cc1cnc(C(=O)Nc2cccc3cccnc23)cn1,-2,1,x,77*,-6,-10
O=C(Cc1ccc(Cl)cc1Cl)Nc1ccncc1Cl,0,-3,1,98*,87*,78*
O=C1C2C3C=CC(C3)C2C(=O)N1c1ccc(Cc2ccncc2)cc1 (stereo unspecified),-3,1,3,52,12,34
O=C1NC[C@H](c2ccccc2)OC(=O)[C@@H](Cc2ccc(F)cc2)C/C=C\C[C@H]1CC(=O)N(CCO)Cc1ccccc1,4,-3,x,52,31,28
COC(=O)[C@H](C)NC(=O)[C@@H]1CC=C[C@@H]2CCN(CCc3ccccc3)C(=O)[C@@H]21,-3,x,x,x,x,x
C=CCOC(=O)N[C@H](c1cccc(OC)c1)[C@H](C)/C=C/CC(=O)OC,1,x,x,x,x,x
Clc1ccc(CSc2nnc(-c3cccs3)o2)cc1Cl,-1,x,x,x,x,x
Cc1ccc(OCCOc2c(Cl)cc(Cl)cc2Cl)c([N+](=O)[O-])n1,-3,x,x,x,x,x
COc1ccc(-c2coc3c(C(=O)NCc4ccc(OC)c(OC)c4)cccc23)c(C)c1,-6,-1,x,91*,95*,82*
COc1cccc(-c2nn3c(-c4cccc(C)c4)nnc3s2)c1,2,0,5,-26,x,x
COC(=O)[C@H](C(C)C)N(Cc1cn(Cc2ccccc2)nn1)S(=O)(=O)c1ccccc1Br,2,x,x,x,x,x
CC(=O)NCCC(=O)Nc1ccc(F)cc1C,5,-2,-2,6,x,x
CCC(c1nnnn1-c1c(C)cccc1C)N1CCN(c2ccc(C(F)(F)F)cc2[N+](=O)[O-])CC1 (stereo unspecified),x,x,x,53,5,10
CCCCCCCC(=O)CC[C@@H]1[C@@H](C/C=C\CCCC(=O)O)[C@@H](O)C[C@H]1O,2,x,x,x,x,x
COc1cccc(C(C)(O)c2nc(-c3cc4ccccc4o3)cs2)c1 (stereo unspecified),4,-3,x,79*,93*,72*
N#C/C(=C\c1ccccc1C(F)(F)F)C(=O)Nc1ccccc1,-2,1,-1,-23,x,x
CN(c1ccccc1)S(=O)(=O)c1cccc(NC(=O)CSc2nncs2)c1,-3,2,3,70,66,76*
Cc1ccc(C(=O)C2=C(O)C(=O)N(c3ncccn3)C2c2ccc(Br)cc2)o1 (stereo unspecified),x,x,0,x,x,x
O=[N+]([O-])c1ccc(Sc2cccc[n+]2[O-])c2nonc12,3,-2,x,102*,-44,-7
N#CC(c1cccc(Cl)c1)c1ccc2c(C(F)(F)F)cc(C(F)(F)F)nc2n1 (stereo unspecified),-1,2,1,110*,99*,91*
CC(Sc1nc(N)cc(=O)[nH]1)C(=O)Nc1sc2c(c1C#N)CCCC2 (stereo unspecified),-3,-1,1,51,61,61
Cc1ccc(S(=O)(=O)N2CCC(=O)N(CCOCc3ccc(C(F)(F)F)cc3)CC2)cc1,-2,0,2,81*,88*,71*
O=C(NCc1c(F)cccc1F)c1cc(COc2c(F)cccc2F)on1,3,-3,3,89*,-28,-49
c1ccc(-c2noc(-c3ccc4ccccc4c3)n2)nc1,x,x,-2,48,19,-44
Cc1ccc(NC(=O)c2sc3nc(C)cc(C)c3c2N)cc1,-2,-3,3,-104,x,x
COc1cc(C2C(C(=O)c3ccco3)=C(O)C(=O)N2Cc2ccccc2)ccc1O (stereo unspecified),1,2,5,-21,x,x
CC(C)(C)c1ccc(-c2nnc(SCC(=O)Nc3ccccc3-c3ccccc3)n2Cc2ccco2)cc1,-1,x,x,x,x,x
CCC1(C)Cc2ccccc2-c2nc[nH]c(=O)c21 (stereo unspecified),-5,-1,-1,-4,x,x
